In data set [1] the test system is T47D. Description: Induction of apoptosis in human T47D cells assessed as late apoptotic cells at 1 uM after 48 hrs by annexin V-FITC/propidium iodide staining based flow cytometry (reference value: 6.16%). The format is functional.
The next data set has as its system MDA-MB-231. Briefly: Induction of apoptosis in human MDA-MB-231 cells assessed as late apoptotic cells at 10 uM after 48 hrs by annexin V-FITC/propidium iodide staining based flow cytometry (reference value: 1.53%). It is filed as functional. On the technique in general: Flow cytometry measures light scatter and fluorescence of single cells or particles in a stream.

For another data set, the system named is Hep 3B2. Briefly: Cell cycle arrest in human Hep3B cells assessed as decrease in S-phase at 625 nM after 24 hrs by propidium iodide staining based flow cytometry. It is filed as functional. Summed up: (§1)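 Cells were exposed for 24 h to a range of concentrations (625 nM, 2.5 and 10 µM), with DMSO vehicle as control. They were then stained with propidium iodide and analysed by flow cytometry to obtain the percentages of cells in G0/G1, S and G2 phases.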

Data set [2] deals with CDK6/cyclin D3 (Homo sapiens) (UniProt P30281+Q00534). Description: Inhibition of recombinant human full length N-terminal 6His-tagged CDK6/N-terminal GST-tagged Cyclin-D3 co-expressed in sf21 cells at 1 uM using histone H1 substrate in presence of [gamma33P]ATP after 10 mins by scintillation counting method relative to control.
In data set [3] the target is Cyclin-dependent kinase 5/CDK5 activator 1 (Homo sapiens) (UniProt Q00535+Q15078). Description: Inhibition of recombinant human full length N-terminal 6His-tagged CDK5/N-terminal GST-tagged p25 co-expressed in baculovirus infected sf21 cells at 1 uM using histone H1 substrate in presence of [gamma33P]ATP after 10 mins by scintillation counting method relative to control.

For data set [4], the system named is HepG2. Briefly: Cell cycle arrest in human HepG2 cells assessed as accumulation at G0/G1 phase at 625 nM after 24 hrs by propidium iodide staining based flow cytometry. It is filed as functional. Summed up:
as §1

Data set [5] deals with HepG2. Briefly: Cytotoxicity against human HepG2 cells assessed as reduction in cell viability after 72 hrs by CCK8 assay. It is filed as functional, cell-based. Particulars: HepG2, 72 h.
A further data set concerns MDA-MB-468. Briefly: Cytotoxicity against human MDA-MB-468 cells assessed as reduction in cell viability after 72 hrs by CCK8 assay. The format is functional, cell-based. To be noted: MDA-MB-468, 72 h. (Tetrazolium dyes change colour on reduction, which living cells bring about.)
The target in data set [6] is T1, Histone deacetylase 1 (Homo sapiens, UniProt Q13547). Description: Inhibition of HDAC1 (unknown origin).
For data set [7], the target named is T1, Histone deacetylase 1. Description: Potency index, ratio of vorinostat IC50 to compound IC50 for HDAC1 (unknown origin).
The test system of data set [8] is T47D. Briefly: Downregulation of CDK4 protein expression in human T47D cells after 48 hrs by Western blot method. It is filed as functional, cell-based. Summed up:
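Treated cells were lysed and CDK4 and cyclin D1 protein levels were assessed by Western blot.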

In the next data set the target is CDK4/CDK9 (Homo sapiens) (UniProt P11802+P50750). Briefly: Inhibition of CDK4/CDK9 in human Hep3B cells assessed as reduction in Rb phosphorylation at Ser807/811 residues at 1 uM after 48 hrs by Western blot method. It is filed as cell-based. On the technique in general: A western blot detects proteins with antibodies after separation by electrophoresis.
Data set [9] concerns the target T1, Histone deacetylase 1. Description: Inhibition of HDAC1 in human T47D cells assessed as increase in acetylated-histone H3 level at 1 to 5 uM after 48 hrs by Western blot method. The format is cell-based.
The target in data set [10] is T1, Histone deacetylase 1. Description: Inhibition of HDAC1 in human NCI-H460 cells assessed as increase in acetylated-histone H3 level at 1 to 5 uM after 48 hrs by Western blot method. It is filed as cell-based.
For data set [11], the target named is T1, Histone deacetylase 1. Briefly: Inhibition of HDAC1 in human Hep3B cells assessed as increase in acetylated-histone H3 level at 1 to 5 uM after 48 hrs by Western blot method. The format is cell-based.
Data set [12] concerns the target T1, Histone deacetylase 1. Description: Inhibition of HDAC1 in human T47D cells assessed as increase in p53 phosphorylation at Ser15 residue at 1 to 5 uM after 48 hrs by Western blot method. It is filed as cell-based.
A short description of data set [13]: Aqueous solubility in water at 1 mg using acid formulation sonicated for 24 hrs and incubated under unstirred condition for 24 hrs by HPLC method. The format is physicochemical.
Data set [14] in a line: MRT (0 to infinity) in Sprague-Dawley rat at 20 mg/kg, po administered as single dose by HPLC analysis. Particulars: in vivo. It is filed as ADME, organism-based.
Data set [15] in a line: Clearance in Sprague-Dawley rat at 20 mg/kg, po administered as single dose by HPLC analysis. Particulars: in vivo. It is filed as ADME, organism-based.

Molecules are shown by their SMILES. Calls of active or inactive are those of the source. The rule behind the calls is not given here.

T1 sequence (Q13547 whole entry): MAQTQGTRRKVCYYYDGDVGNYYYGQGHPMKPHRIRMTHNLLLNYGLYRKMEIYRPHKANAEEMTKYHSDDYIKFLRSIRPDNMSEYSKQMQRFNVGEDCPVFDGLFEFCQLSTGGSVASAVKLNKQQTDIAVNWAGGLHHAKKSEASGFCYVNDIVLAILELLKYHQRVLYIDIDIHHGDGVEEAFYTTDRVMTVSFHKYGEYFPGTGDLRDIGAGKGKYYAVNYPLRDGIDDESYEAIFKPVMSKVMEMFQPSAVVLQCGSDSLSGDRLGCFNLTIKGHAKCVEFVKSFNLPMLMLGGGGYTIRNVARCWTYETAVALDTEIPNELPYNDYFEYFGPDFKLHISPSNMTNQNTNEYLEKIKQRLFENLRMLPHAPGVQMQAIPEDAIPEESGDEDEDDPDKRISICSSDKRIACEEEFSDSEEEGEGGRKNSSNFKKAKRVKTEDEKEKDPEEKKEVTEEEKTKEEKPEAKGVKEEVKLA
Chain of Cyclin-dependent kinase 5/CDK5 activator 1 (Homo sapiens) (Q00535 whole entry): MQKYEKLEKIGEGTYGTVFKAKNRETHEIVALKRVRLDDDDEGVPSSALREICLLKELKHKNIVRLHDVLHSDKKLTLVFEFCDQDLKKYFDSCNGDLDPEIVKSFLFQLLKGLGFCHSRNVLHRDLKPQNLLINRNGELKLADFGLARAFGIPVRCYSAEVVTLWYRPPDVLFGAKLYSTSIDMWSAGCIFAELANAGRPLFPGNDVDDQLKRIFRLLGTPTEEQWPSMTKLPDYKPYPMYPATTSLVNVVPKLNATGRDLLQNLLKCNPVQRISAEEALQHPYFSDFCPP
Chain of Cyclin-dependent kinase 5/CDK5 activator 1 (Homo sapiens) (Q15078 99-307 partner limits assumed): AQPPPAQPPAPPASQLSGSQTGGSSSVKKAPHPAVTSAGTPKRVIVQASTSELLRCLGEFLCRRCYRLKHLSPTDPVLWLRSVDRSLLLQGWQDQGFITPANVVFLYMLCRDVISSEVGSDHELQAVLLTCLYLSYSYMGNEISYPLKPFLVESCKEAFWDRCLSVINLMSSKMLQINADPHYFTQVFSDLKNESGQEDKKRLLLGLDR
Chain of CDK4/CDK9 (Homo sapiens) (P11802 whole entry, looked up): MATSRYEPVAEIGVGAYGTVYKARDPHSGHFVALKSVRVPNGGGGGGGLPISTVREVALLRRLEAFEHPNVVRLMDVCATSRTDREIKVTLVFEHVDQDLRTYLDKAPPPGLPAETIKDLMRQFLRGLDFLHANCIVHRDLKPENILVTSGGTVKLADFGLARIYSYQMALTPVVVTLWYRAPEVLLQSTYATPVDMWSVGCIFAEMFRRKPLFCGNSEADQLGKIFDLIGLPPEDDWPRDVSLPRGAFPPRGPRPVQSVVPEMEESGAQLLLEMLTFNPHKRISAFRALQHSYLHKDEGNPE
Chain of CDK4/CDK9 (Homo sapiens) (P50750 whole entry, looked up): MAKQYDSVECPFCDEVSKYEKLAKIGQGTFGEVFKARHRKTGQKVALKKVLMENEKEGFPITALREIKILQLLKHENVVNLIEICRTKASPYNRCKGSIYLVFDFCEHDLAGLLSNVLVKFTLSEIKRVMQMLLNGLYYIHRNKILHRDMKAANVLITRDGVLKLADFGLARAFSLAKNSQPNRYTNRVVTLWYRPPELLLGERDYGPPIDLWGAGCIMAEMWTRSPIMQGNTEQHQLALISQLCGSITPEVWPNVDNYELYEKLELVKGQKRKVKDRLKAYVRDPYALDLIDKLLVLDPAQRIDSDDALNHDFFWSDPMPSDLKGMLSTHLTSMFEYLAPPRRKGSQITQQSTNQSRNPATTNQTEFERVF

On to `CN(C)C(=O)c1cc2cnc(Nc3ccc(NC(=O)CCCCCCC(=O)NO)cc3)nc2n1C1CCCC1`, for which the results for the Activity in the data set with T47D [1], in the data set on MDA-MB-231 and with T47D [8] were 6.48%, 6.59% and “Dose-dependent effect”, respectively. Moreover, the result in the data set with Hep 3B2 and with HepG2 [4] was Active. In addition, the inhibition (usually the drop in the measured response relative to a control, in per cent) in data set [2] is 70%; in [3], 78%. Besides, the IC50 – broadly, the midpoint of a concentration-inhibition curve – in the data set with HepG2 [5] is 3.37 µM; in the data set with MDA-MB-468, 1.82 µM; on Histone deacetylase 1 [6] it was 0.0022 µM. Besides, at Histone deacetylase 1 [7], the Ratio IC50 was greater than 10. The inhibition result on CDK4/CDK9 (Homo sapiens), on Histone deacetylase 1 [9], on Histone deacetylase 1 [10], at Histone deacetylase 1 [11] and on Histone deacetylase 1 [12] was “Active” in each case. Moreover, in data set [13], the solubility entry was “Insoluble”. Moreover, the mean residence time MRT inf (usually a mean duration of stay, worked out from the concentration-time curve) in [14] came to 20.3 h. For the same molecule, the CL/F (commonly the apparent clearance, not corrected for the fraction that reaches the circulation) in data set [15] was 344 mL/min/kg.

Values taken from ChEMBL document CHEMBL4020842, “Discovery of N1-(4-((7-Cyclopentyl-6-(dimethylcarbamoyl)-7 H-pyrrolo[2,3- d]pyrimidin-2-yl)amino)phenyl)- N8-hydroxyoctanediamide as a Novel Inhibitor Targeting Cyclin-dependent Kinase 4/9 (CDK4/9) and Histone Deacetlyase1 (HDAC1) against Malignant Cancer” (J Med Chem, 2018).
